According to ChEMBL document CHEMBL4732196, “Structural optimization towards promising β-methyl-4-acrylamido quinoline derivatives as PI3K/mTOR dual inhibitors for anti-cancer therapy: The in vitro and in vivo biological evaluation” (Eur J Med Chem, 2021):
pIC50: −log10 of the molar value. The source made the active and inactive calls. The calls are words filed in the database; no cut-off is given here.

Assays:
[1] = molecular target: Mitogen-activated protein kinase kinase kinase 4 (Homo sapiens) (UniProt Q9Y6R4); assay: Inhibition of human partial length MAP3K4 (G1319 to E1608 residues) expressed in bacterial expression system assessed as residual activity at 10 uM by kinome scan method relative to control
Summary of the method: (§1)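 KINOMEscan binding assay, test compound at 10 μM against a 52-kinase panel. % Ctrl = (compound signal − positive control signal)/(negative control signal − positive control signal) × 100, with DMSO as negative control (100%) and a positive control (0%).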

[2] = molecular target: Membrane-associated tyrosine- and threonine-specific cdc2-inhibitory kinase (Homo sapiens) (UniProt Q99640); assay: Inhibition of human partial length PKMYT1 (A88 to G366 residues) expressed in bacterial expression system assessed as residual activity at 10 uM by kinome scan method relative to control
Sequence of Membrane-associated tyrosine- and threonine-specific cdc2-inhibitory kinase (Homo sapiens) (Q99640 whole entry, the tested form may be a part): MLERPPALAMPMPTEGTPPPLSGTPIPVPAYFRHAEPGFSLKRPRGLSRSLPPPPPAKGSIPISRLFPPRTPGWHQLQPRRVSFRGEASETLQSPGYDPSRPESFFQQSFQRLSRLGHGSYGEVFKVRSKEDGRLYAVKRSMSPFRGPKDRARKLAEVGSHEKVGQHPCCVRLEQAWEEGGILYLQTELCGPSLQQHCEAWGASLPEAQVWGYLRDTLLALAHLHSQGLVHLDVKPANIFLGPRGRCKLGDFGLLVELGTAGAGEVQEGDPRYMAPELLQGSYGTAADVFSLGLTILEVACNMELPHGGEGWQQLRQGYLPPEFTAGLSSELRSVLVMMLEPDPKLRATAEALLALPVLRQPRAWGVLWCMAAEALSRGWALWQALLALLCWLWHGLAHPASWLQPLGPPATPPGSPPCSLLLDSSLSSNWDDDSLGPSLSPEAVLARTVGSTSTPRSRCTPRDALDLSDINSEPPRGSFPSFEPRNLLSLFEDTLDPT
Summary of the method: (§2)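 KINOMEscan competitive binding screen at 10 μM test compound against a 52-kinase panel. Output is % Ctrl = (test signal − positive control signal)/(negative control signal − positive control signal) × 100. DMSO is the negative control (100%) and the positive control is set to 0%.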

[3] = molecular target: Phosphatidylinositol 4,5-bisphosphate 3-kinase catalytic subunit delta isoform (Homo sapiens) (UniProt O00329); assay: Inhibition of human partial length PIK3CD (R108 to Q1044 residues) expressed in mammalian expression system assessed as residual activity at 10 uM by kinome scan method relative to control; summary of the method: as §2
[4] = molecular target: Phosphatidylinositol 3-kinase C2 domain-containing subunit gamma (Homo sapiens) (UniProt O75747); assay: Inhibition of human partial length PIK3C2G (M1 to I1446 residues) expressed in mammalian expression system assessed as residual activity at 10 uM by kinome scan method relative to control; summary of the method: as §1
[5] = molecular target: Cyclin-dependent kinase-like 3 (Homo sapiens) (UniProt Q8IVW4); assay: Inhibition of human partial length CDKL1 (M1 to D327 residues) expressed in bacterial system assessed as residual activity at 10 uM by kinome scan method relative to control; summary of the method: as §1
Sequence of Cyclin-dependent kinase-like 3 (Homo sapiens) (Q8IVW4 whole entry, looked up, the tested form may be a part, canonical isoform): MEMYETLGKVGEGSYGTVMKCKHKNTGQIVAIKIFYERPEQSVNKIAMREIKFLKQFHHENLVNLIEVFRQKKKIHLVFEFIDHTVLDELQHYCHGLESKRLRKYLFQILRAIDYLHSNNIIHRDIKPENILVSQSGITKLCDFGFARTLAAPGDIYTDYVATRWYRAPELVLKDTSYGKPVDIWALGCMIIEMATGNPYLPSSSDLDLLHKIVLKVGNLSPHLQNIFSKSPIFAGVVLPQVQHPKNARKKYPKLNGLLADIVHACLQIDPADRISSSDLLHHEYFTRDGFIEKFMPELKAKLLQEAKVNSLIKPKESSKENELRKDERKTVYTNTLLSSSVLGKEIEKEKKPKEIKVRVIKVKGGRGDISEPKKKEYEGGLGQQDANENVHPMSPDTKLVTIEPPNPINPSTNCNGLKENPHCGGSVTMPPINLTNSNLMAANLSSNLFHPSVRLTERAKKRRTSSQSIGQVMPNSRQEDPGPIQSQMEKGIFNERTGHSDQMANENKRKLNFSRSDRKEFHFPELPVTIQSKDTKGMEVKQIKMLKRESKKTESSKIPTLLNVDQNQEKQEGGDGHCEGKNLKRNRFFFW

[6] = molecular target: Casein kinase I isoform alpha-like (Homo sapiens) (UniProt Q8N752); assay: Inhibition of human partial length CSNK1A1L (M1 to N337 residues) expressed in bacterial expression system assessed as residual activity at 10 uM by kinome scan method relative to control; summary of the method: as §1
[7] = molecular target: Phosphatidylinositol 4,5-bisphosphate 3-kinase catalytic subunit delta isoform (Homo sapiens, UniProt O00329); assay: Inhibition of PI3Kdelta (unknown origin) using PIP2 as substrate measured after 1 hr by ADP-glo assay
[8] = molecular target: Cyclin-dependent kinase 18 (Homo sapiens) (UniProt Q07002); assay: Inhibition of human full length PCTK3 (M3 to F474 residues) expressed in bacterial expression system assessed as residual activity at 10 uM by kinome scan method relative to control; summary of the method: as §1
Sequence of Cyclin-dependent kinase 18 (Homo sapiens) (Q07002 whole entry, the tested form may be a part): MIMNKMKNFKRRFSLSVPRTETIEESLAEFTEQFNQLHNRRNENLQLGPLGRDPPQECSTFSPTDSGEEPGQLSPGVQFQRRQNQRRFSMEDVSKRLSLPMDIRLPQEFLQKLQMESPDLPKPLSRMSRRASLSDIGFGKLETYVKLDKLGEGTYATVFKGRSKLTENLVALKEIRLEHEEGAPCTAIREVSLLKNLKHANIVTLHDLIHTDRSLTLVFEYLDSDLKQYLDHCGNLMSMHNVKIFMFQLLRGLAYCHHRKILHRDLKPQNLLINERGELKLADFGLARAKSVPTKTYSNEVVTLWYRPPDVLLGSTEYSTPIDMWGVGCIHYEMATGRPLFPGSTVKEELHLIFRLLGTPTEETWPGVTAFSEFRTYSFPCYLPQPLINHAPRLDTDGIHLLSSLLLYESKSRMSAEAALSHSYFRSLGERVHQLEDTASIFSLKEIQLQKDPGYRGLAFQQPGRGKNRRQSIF

U87 [9] = assay: Inhibition of PI3K in human U87MG cells assessed as suppression of phosphorylation of AKT at Ser473 residue at 25 nM after 3 hrs by Western blot analysis; type: cell-based
Summary of the method: (§3)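 U87MG cells seeded at 1×10^6 per well, incubated overnight at 37 °C, 5% CO₂, then treated at various concentrations for 3 h at 37 °C. Western blot for phospho-Akt (Ser473, Thr308), phospho-S6 (Ser235/236) and phospho-4E-BP1 (Thr37/46), with GAPDH as internal control. Bands quantified as mean ± SD, n = 3 biological replicates, versus untreated cells.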

[10] = molecular target: Mitogen-activated protein kinase 4 (Homo sapiens) (UniProt P31152); assay: Inhibition of human partial length ERK4 (M1 to L365 residues) expressed in mammalian expression system assessed as residual activity at 10 uM by kinome scan method relative to control; summary of the method: as §1
[11] = molecular target: Mitogen-activated protein kinase 6 (Homo sapiens) (UniProt Q16659); assay: Inhibition of human partial length ERK3 (M1 to P413 residues) expressed in bacterial expression system assessed as residual activity at 10 uM by kinome scan method relative to control; summary of the method: as §1
Sequence of Mitogen-activated protein kinase 6 (Homo sapiens) (Q16659 whole entry, the tested form may be a part): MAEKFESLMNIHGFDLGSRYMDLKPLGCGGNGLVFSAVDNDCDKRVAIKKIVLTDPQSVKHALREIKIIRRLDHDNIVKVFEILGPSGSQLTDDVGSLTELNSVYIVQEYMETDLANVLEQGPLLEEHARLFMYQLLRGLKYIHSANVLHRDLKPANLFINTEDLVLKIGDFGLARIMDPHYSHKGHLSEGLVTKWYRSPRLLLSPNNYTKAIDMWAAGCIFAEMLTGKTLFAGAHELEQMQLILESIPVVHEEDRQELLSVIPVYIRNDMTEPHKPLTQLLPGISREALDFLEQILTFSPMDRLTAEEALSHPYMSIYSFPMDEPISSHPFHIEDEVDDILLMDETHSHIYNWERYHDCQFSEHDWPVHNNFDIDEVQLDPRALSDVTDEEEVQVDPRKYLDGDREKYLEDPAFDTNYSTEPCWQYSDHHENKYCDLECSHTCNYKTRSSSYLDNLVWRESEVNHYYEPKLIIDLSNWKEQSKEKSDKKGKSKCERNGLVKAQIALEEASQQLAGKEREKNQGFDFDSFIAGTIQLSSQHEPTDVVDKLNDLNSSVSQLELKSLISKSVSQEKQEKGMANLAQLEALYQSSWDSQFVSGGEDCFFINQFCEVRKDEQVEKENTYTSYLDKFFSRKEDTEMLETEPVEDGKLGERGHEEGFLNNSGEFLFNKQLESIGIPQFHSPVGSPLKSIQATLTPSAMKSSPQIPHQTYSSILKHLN

PC-3 = assay: Growth inhibition of human PC3 cells after 72 hrs by sulforhodamine B assay; type: functional
[12] = molecular target: Phosphatidylinositol 5-phosphate 4-kinase type-2 beta (Homo sapiens) (UniProt P78356); assay: Inhibition of human full length PIP5K2B (M1 to T416 residues) expressed in bacterial expression system assessed as residual activity at 10 uM by kinome scan method relative to control; summary of the method: as §1
Sequence of Phosphatidylinositol 5-phosphate 4-kinase type-2 beta (Homo sapiens) (P78356 whole entry, the tested form may be a part): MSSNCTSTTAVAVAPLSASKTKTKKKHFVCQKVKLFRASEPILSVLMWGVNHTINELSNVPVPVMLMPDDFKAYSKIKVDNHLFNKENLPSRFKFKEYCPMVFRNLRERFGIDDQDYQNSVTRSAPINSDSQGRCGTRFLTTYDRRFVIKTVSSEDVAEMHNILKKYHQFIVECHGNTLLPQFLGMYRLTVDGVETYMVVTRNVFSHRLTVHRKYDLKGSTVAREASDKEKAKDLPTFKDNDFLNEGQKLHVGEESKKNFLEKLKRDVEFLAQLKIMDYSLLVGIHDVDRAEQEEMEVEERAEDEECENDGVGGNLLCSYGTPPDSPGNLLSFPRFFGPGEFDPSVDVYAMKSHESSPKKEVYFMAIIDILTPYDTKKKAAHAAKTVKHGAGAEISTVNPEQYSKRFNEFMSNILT

[13] = molecular target: Receptor-interacting serine/threonine-protein kinase 4 (Homo sapiens) (UniProt P57078); assay: Inhibition of human partial length RIPK4 (M1 to V303 residues) expressed in mammalian expression system assessed as residual activity at 10 uM by kinome scan method relative to control; summary of the method: as §2
[14] = molecular target: Cyclin-dependent kinase 17 (Homo sapiens) (UniProt Q00537); assay: Inhibition of human full length PCTK2 (M1 to F523 residues) expressed in bacterial expression system assessed as residual activity at 10 uM by kinome scan method relative to control; summary of the method: as §1
[15] = molecular target: Mitogen-activated protein kinase kinase kinase 15 (Homo sapiens) (UniProt Q6ZN16); assay: Inhibition of human partial length MAP3K15 (T625 to L932 residues) expressed in bacterial expression system assessed as residual activity at 10 uM by kinome scan method relative to control; summary of the method: as §1
Sequence of Mitogen-activated protein kinase kinase kinase 15 (Homo sapiens) (Q6ZN16 whole entry, the tested form may be a part): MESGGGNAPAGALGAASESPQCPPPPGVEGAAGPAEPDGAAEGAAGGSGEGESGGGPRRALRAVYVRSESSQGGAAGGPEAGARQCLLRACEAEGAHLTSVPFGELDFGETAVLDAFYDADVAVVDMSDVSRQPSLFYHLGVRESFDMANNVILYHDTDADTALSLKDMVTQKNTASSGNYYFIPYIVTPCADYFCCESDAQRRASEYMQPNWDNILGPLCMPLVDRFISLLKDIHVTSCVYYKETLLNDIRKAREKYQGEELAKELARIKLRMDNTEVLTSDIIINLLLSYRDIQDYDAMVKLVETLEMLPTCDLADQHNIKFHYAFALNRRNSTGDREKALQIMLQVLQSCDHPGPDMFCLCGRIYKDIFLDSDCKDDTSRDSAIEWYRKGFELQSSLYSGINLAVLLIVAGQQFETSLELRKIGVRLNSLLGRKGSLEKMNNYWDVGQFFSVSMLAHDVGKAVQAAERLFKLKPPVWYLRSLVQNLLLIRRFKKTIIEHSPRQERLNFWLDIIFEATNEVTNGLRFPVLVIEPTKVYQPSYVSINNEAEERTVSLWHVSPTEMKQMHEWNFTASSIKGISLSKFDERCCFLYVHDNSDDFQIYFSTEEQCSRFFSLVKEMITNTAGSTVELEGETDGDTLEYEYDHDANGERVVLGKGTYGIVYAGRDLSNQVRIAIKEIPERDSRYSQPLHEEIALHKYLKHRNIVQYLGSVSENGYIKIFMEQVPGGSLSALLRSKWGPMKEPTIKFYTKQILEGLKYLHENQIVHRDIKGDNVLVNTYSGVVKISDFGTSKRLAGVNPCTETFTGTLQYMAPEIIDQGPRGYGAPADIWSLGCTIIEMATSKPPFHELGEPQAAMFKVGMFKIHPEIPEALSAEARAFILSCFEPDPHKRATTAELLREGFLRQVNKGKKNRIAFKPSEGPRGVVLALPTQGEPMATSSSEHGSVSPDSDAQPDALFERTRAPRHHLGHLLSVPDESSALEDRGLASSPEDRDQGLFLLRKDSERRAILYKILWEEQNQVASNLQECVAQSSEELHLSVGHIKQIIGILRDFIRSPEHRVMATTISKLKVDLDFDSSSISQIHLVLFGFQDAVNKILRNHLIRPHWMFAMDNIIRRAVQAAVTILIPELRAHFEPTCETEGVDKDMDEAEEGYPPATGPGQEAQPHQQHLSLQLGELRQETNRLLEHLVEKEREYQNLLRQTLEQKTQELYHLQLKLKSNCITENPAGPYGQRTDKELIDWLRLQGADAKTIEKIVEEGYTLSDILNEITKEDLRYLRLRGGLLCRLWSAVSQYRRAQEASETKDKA

[16] = molecular target: Cyclin-dependent kinase-like 5 (Homo sapiens) (UniProt O76039); assay: Inhibition of human partial length CDKL5 (M1 to S337 residues) expressed in mammalian expression system assessed as residual activity at 10 uM by kinome scan method relative to control; summary of the method: as §1
Sequence of Cyclin-dependent kinase-like 5 (Homo sapiens) (O76039 whole entry, the tested form may be a part): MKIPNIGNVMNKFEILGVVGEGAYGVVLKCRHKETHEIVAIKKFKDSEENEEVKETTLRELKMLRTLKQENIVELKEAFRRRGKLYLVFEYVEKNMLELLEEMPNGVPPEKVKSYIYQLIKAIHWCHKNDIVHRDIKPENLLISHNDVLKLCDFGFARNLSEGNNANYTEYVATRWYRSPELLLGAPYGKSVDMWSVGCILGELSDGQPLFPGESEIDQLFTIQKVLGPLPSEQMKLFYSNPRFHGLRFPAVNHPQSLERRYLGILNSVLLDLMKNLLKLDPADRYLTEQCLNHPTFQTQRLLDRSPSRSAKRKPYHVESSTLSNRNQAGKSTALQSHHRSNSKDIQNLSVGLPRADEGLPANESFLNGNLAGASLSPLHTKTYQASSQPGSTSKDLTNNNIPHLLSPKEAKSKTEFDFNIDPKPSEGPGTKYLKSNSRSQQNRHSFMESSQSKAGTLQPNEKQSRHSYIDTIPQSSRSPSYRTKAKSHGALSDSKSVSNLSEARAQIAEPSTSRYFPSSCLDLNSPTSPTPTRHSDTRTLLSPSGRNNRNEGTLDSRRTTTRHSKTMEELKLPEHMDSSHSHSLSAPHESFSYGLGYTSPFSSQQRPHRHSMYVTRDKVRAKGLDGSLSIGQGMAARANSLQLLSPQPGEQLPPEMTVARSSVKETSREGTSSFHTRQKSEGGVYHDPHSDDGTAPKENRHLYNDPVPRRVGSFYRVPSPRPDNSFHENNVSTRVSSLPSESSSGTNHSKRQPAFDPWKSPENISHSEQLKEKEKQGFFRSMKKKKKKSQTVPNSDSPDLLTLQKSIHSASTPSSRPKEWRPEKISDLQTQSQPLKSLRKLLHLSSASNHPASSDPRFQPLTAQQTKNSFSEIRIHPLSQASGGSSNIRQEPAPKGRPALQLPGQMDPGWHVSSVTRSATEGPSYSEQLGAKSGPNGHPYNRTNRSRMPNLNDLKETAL

U-87 MG = assay: Antitumour activity against human U87MG cells xenografted in ICR nude mouse assessed as tumour growth inhibition at 30 mg/kg, po every other day for 24 days relative to control; type: functional, U-87MG ATCC; conditions: 576 h, time 24 day, read-out: TGI
Summary of the method: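 Male ICR nude mice inoculated subcutaneously with 5 × 10⁶ U87MG cells. Once tumours reached about 200 mm³, mice were randomised and dosed by oral gavage every other day for 24 days. Tumour volume (length × width² × 0.5) and body weight recorded every 4 days. Inhibition = 100 × {1 − [(final − initial volume) treated]/[(final − initial volume) vehicle]}.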

[17] = molecular target: Tyrosine-protein kinase receptor Tie-1 (Homo sapiens) (UniProt P35590); assay: Inhibition of human partial length TIE1 (T819 to A1138 residues) expressed in bacterial expression system assessed as residual activity at 10 uM by kinome scan method relative to control; summary of the method: as §2
[18] = molecular target: Phosphatidylinositol 4,5-bisphosphate 3-kinase catalytic subunit alpha isoform (Homo sapiens, UniProt P42336); assay: Inhibition of recombinant human PI3Kalpha using PIP2 as substrate incubated for 1 hr by kinase-glo luminescent assay
U87 [19] = assay: Inhibition of PI3K in human U87MG cells assessed as suppression of phosphorylation of AKT at Thr308 residue at 25 nM after 3 hrs by Western blot analysis; type: cell-based; summary of the method: as §3
[20] = molecular target: Cyclin-dependent kinase-like 1 (Homo sapiens) (UniProt Q00532); assay: Inhibition of human partial length CDKL1 (M1 to I358 residues) expressed in bacterial system assessed as residual activity at 10 uM by kinome scan method relative to control; summary of the method: as §1

Activity [1]: 92%
Activity [2]: 70%
Activity [3]: 0%
Activity [4]: 0%
Activity [5]: 100%
Activity [6]: 84%
pIC50 [7]: 8.89
Activity [8]: 78%
Activity [10]: 100%
Activity [11]: 78%
GI50 (PC-3): 360 nM
Activity [12]: 9.4%
Activity [13]: 82%
Activity [14]: 100%
Activity [15]: 45%
Activity [16]: 69%
Activity [17]: 71%
pIC50 [18]: 9.10
Activity [20]: 82%
SMILES: COc1ncc(-c2ccc3nccc(/C(C)=C/C(=O)N4CCN(C)CC4)c3c2)cc1NS(=O)(=O)c1ccc(F)cc1F
inhibition (U87 [9]): Active
inhibition in vivo at 30 mg/kg (U-87 MG): 93.5%
inhibition (U87 [19]): Active
